Results as given in ChEMBL document CHEMBL1157747, “Discovery, structure-activity relationships, pharmacokinetics, and efficacy of glucokinase activator (2R)-3-cyclopentyl-2-(4-methanesulfonylphenyl)-N-thiazol-2-yl-propionamide (RO0281675)” (J Med Chem, 2010).
In brackets after ≈: the same amount, converted by molar mass. Activity calls are given as the source filed them. The rule behind the calls is not given here.

How the values were obtained:
[1] = system: Glucokinase (Homo sapiens); test: Activity of glucokinase assessed as stimulatory concentration required to increase 1.5 fold enzymatic activity
[2] = system: Glucokinase (Homo sapiens); test: Activity of glucokinase at 30 uM
Mus musculus = test: Reduction in glucose AUC in C57BL/6J mouse at 50 mg/kg, po pretreated 30 mins by oral glucose tolerance test relative to control; type: functional, organism-based; set-up: dose 50 mg/kg
Summary of the method: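 Male C57BL/6J mice got a single oral 50 mg/kg dose and underwent an oral glucose tolerance test. Fasting glucose and glucose tolerance were compared with vehicle-treated animals. Values are mean ± STD, n = 6 per time point; Student's t test, P < 0.05.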

[3] = Clearance in CD rat at 5 mg/kg, iv; type: ADME, organism-based; set-up: dose 5 mg/kg, route intravenous; conditions: in vivo
[4] = Volume of distribution at steady state in CD rat at 5 mg/kg, iv; type: ADME, organism-based; set-up: dose 5 mg/kg, route intravenous; conditions: in vivo, read-out: Vdss
[5] = AUC (0 to infinity) in CD rat at 5 mg/kg, iv; type: ADME, organism-based; set-up: time infinity, dose 5 mg/kg, route intravenous; conditions: plasma
[6] = AUC (0 to infinity) in CD rat at 10 mg/kg, po; type: ADME, organism-based; set-up: time infinity, dose 10 mg/kg, route oral; conditions: plasma
[7] = AUC (0 to infinity) in CD rat at 30 mg/kg, po; type: ADME, organism-based; set-up: time infinity, dose 30 mg/kg, route oral; conditions: plasma
[8] = Cmax in CD rat at 10 mg/kg, po; type: ADME, organism-based; set-up: dose 10 mg/kg, route oral; conditions: in vivo
[9] = Cmax in CD rat at 30 mg/kg, po; type: ADME, organism-based; set-up: dose 30 mg/kg, route oral; conditions: in vivo
[10] = Tmax in CD rat at 10 mg/kg, po; type: ADME, organism-based; set-up: dose 10 mg/kg, route oral; conditions: in vivo
[11] = Tmax in CD rat at 30 mg/kg, po; type: ADME, organism-based; set-up: dose 30 mg/kg, route oral; conditions: in vivo
[12] = Oral bioavailability in CD rat at 10 mg/kg; type: ADME, organism-based; conditions: in vivo
Pancreatic islet = test: […] of glucose-stimulated insulin secretion in C57BL/6J mouse isolated pancreatic islets cells after 4 to 5 days
[13] = system: Glucokinase (Homo sapiens); test: Activity of glucokinase up to 10 uM
[14] = Oral bioavailability in CD rat at 30 mg/kg; type: ADME, organism-based; conditions: in vivo
[15] = system: Glucokinase (Homo sapiens); test: Activation of glucokinase at 20 uM relative to control
[16] = system: Glucokinase (Homo sapiens); test: Activation of glucokinase assessed as […] in Km at 1 uM relative to control
[17] = system: Glucokinase (Homo sapiens); test: Activation of glucokinase assessed as […] in Km at 20 uM relative to control
[18] = system: Glucokinase (Homo sapiens); test: Activation of glucokinase assessed as increase in Vmax at 1 uM relative to control
[19] = Aqueous solubility of the compound; type: physicochemical

Structure (SMILES) | Activity [1] | also measured
CC(C)CNC(=O)NC(=O)C(CC1CCCC1)c1ccc(Cl)c(Cl)c1 (configuration not stated) | 6.3 µM | –
CC(C)CC(C(=O)NC(=O)N(C)C)c1ccc(Cl)c(Cl)c1 (configuration not stated) | – | Activity [2]: inactive
CNC(=O)NC(=O)C(CCC1CCCC1)c1ccc(Cl)c(Cl)c1 (configuration not stated) | – | Activity [2]: inactive
CNC(=O)NC(=O)C(CC1CCCC1)c1ccc(Cl)c(Cl)c1 (configuration not stated) | 1 µM | –
CNC(=O)NC(=O)C(CC1CCCC1)c1cccc(Cl)c1 (configuration not stated) | 3.7 µM | –
CCCCNC(=O)NC(=O)C(CC1CCCC1)c1ccc(Cl)c(Cl)c1 (configuration not stated) | – | Activity [2]: inactive
O=C(Nc1nc(CO)cs1)C(CC1CCCC1)c1ccc(Cl)c(Cl)c1 (configuration not stated) | 0.99 µM | –
COC(=O)CNC(=O)NC(=O)C(CC1CCCC1)c1ccc(Cl)c(Cl)c1 (configuration not stated) | 0.55 µM | –
O=C(Nc1nc(CCO)cs1)C(CC1CCCC1)c1ccc(Cl)c(Cl)c1 (configuration not stated) | 0.84 µM | –
O=C(Nc1nccs1)C(CC1CCCC1)c1ccc(S(=O)(=O)C(F)(F)F)cc1 (configuration not stated) | 0.19 µM | –
CS(=O)(=O)c1ccc([C@@H](CC2CCCC2)C(=O)Nc2nccs2)cc1 [Ro-281675] | – | Activity (Mus musculus): Active; clearance [3]: 30 mL/min/kg; Vd [4]: 2.16 L/kg; AUC(0-inf) [5]: 2770 ng·h/mL; AUC(0-inf) [6]: 5150 ng·h/mL; AUC(0-inf) [7]: 51700 ng·h/mL; Cmax [8]: 1140 µg/mL; Cmax [9]: 4300 µg/mL; Tmax [10]: 3.3 h; Tmax [11]: 4.7 h; bioavailability [12]: 92.8%; Activity (Pancreatic islet): Dose-dependent effect
CNC(=O)NC(=O)C(CC1CCCC1)c1cccc(S(=O)(=O)C(F)(F)F)c1 (configuration not stated) | 1 µM | –
Cc1csc(NC(=O)C(CC2CCCC2)c2ccc(Cl)c(Cl)c2)n1 (configuration not stated) | 1.2 µM | –
CCOC(=O)CCNC(=O)NC(=O)C(CC1CCCC1)c1ccc(Cl)c(Cl)c1 (configuration not stated) | 8.4 µM | –
O=C(NCCO)NC(=O)C(CC1CCCC1)c1ccc(Cl)c(Cl)c1 (configuration not stated) | 3.4 µM | –
O=C(O)c1csc(NC(=O)C(CC2CCCC2)c2ccc(Cl)c(Cl)c2)n1 (configuration not stated) | 29 µM | –
CNC(=O)NC(=O)[C@@H](CC1CCCC1)c1ccc(Cl)c(Cl)c1 | – | Activity [2]: inactive; Activity [13]: inactive
CNC(=O)NC(=O)C(CC1CCCC1)c1ccc(S(C)(=O)=O)cc1 (configuration not stated) | 1.5 µM | –
CCOC(=O)CNC(=O)NC(=O)C(CC1CCCC1)c1ccc(Cl)c(Cl)c1 (configuration not stated) | 1.3 µM | –
O=C(O)Cc1csc(NC(=O)C(CC2CCCC2)c2ccc(Cl)c(Cl)c2)n1 (configuration not stated) | 8 µM | –
Cc1nc(NC(=O)C(CC2CCCC2)c2ccc(Cl)c(Cl)c2)sc1C (configuration not stated) | 1.6 µM | –
CNC(=O)N(C)C(=O)C(CC1CCCC1)c1ccc(Cl)c(Cl)c1 (configuration not stated) | – | Activity [2]: inactive

Structure (SMILES) | Activity [1] | also measured
NC(=O)NC(=O)C(CC1CC1)c1ccc(Cl)c(Cl)c1 (configuration not stated) | 40 µM | –
CNC(=O)NC(=O)C(CC1CCCC1)c1ccc(S(=O)(=O)C(F)(F)F)cc1 (configuration not stated) | 0.3 µM | –
CNC(=O)NC(=O)[C@H](CC1CCCC1)c1ccc(Cl)c(Cl)c1 | 0.41 µM | Activity (Mus musculus): Active; clearance [3]: 43.5 mL/min/kg; Vd [4]: 4.21 L/kg; AUC(0-inf) [5]: 1880 ng·h/mL; AUC(0-inf) [6]: 455 ng·h/mL; AUC(0-inf) [7]: 1460 ng·h/mL; Cmax [8]: 133 µg/mL; Cmax [9]: 0.471 µg/mL; Tmax [10]: 1.4 h; Tmax [11]: 3.3 h; bioavailability [12]: 12%; bioavailability [14]: 13%; fold change (FC) [15]: 1.7; fold change (FC) [16]: 0.66; fold change (FC) [17]: 0.22; fold change (FC) [18]: 1.4; Activity (Pancreatic islet): Dose-dependent effect
O=C(Nc1nccs1)C(CC1CCCC1)c1cccc(Cl)c1 (configuration not stated) | 1.7 µM | –
CCOC(=O)c1csc(NC(=O)C(CC2CCCC2)c2ccc(Cl)c(Cl)c2)n1 (configuration not stated) | 2.7 µM | –
O=C(O)CCNC(=O)NC(=O)C(CC1CCCC1)c1ccc(Cl)c(Cl)c1 (configuration not stated) | – | Activity [2]: inactive
CNC(=O)NC(=O)C(CC1CCCC1)c1ccc(Cl)cc1 (configuration not stated) | 5.4 µM | –
CNC(=O)NC(=O)C(CC1CCCCC1)c1ccc(Cl)c(Cl)c1 (configuration not stated) | 1.4 µM | –
O=C(O)CNC(=O)NC(=O)C(CC1CCCC1)c1ccc(Cl)c(Cl)c1 (configuration not stated) | inactive | –
NC(=O)NC(=O)C(CC1CCCCCC1)c1ccc(Cl)c(Cl)c1 (configuration not stated) | 12 µM | –
CCOC(=O)Cc1csc(NC(=O)C(CC2CCCC2)c2ccc(Cl)c(Cl)c2)n1 (configuration not stated) | 0.61 µM | –
O=C(Nc1nccs1)C(CC1CCCC1)c1ccc([N+](=O)[O-])cc1 (configuration not stated) | 0.84 µM | –
NC(=O)NC(=O)C(CC1CCC1)c1ccc(Cl)c(Cl)c1 (configuration not stated) | 10 µM | –
N=C(N)NC(=O)C(CC1CCCC1)c1ccc(Cl)c(Cl)c1 (configuration not stated) | – | Activity [2]: inactive
CC(C)CC(C(=O)NC(N)=O)c1ccc(Cl)c(Cl)c1 (configuration not stated) | 29 µM | –
O=C(Nc1nccs1)C(CC1CCCC1)c1ccc(Cl)cc1 (configuration not stated) | 3.1 µM | –
COC(=O)CCNC(=O)NC(=O)C(CC1CCCC1)c1ccc(Cl)c(Cl)c1 (configuration not stated) | 3.2 µM | –
CSc1ccc(C(CC2CCCC2)C(=O)Nc2nccs2)cc1 (configuration not stated) | 2.2 µM | –
NC(=O)NC(=O)C(CC1CCCCC1)c1ccc(Cl)c(Cl)c1 (configuration not stated) | 8.9 µM | –
O=C(O)c1cnc(NC(=O)C(CC2CCCC2)c2ccc(Cl)c(Cl)c2)s1 (configuration not stated) | 26 µM | –
COC(=O)c1csc(NC(=O)C(CC2CCCC2)c2ccc(Cl)c(Cl)c2)n1 (configuration not stated) | 0.5 µM | solubility [19]: 24 µg/mL (≈ 56.2 µM)
C[S+]([O-])c1ccc(C(CC2CCCC2)C(=O)Nc2nccs2)cc1 (configuration not stated) | 2.2 µM | –

Structure (SMILES) | Activity [1] | also measured
CNC(=O)NC(=O)C(CC1CCCC1)c1ccc(SC)cc1 (configuration not stated) | 3.2 µM | –
O=C(Nc1nccs1)C(CC1CCCC1)c1ccc(Cl)c(Cl)c1 (configuration not stated) | 0.94 µM | solubility [19]: 5 µg/mL (≈ 13.5 µM)
O=C1NCCN1C(=O)C(CC1CCCC1)c1ccc(Cl)c(Cl)c1 (configuration not stated) | – | Activity [2]: inactive
CCOC(=O)c1cnc(NC(=O)C(CC2CCCC2)c2ccc(Cl)c(Cl)c2)s1 (configuration not stated) | 8 µM | –
COC(=O)c1cnc(NC(=O)C(CC2CCCC2)c2ccc(Cl)c(Cl)c2)s1 (configuration not stated) | 0.92 µM | –
CNC(=O)NC(=O)C(CC1CCCC1)c1ccc(SC(F)(F)F)cc1 (configuration not stated) | 1.4 µM | –
O=C(Nc1nccs1)C(CC1CCCC1)c1cccc(S(=O)(=O)C(F)(F)F)c1 (configuration not stated) | 1.4 µM | –
CNC(=O)NC(=O)C(CC1CCCC1)c1ccc([N+](=O)[O-])cc1 (configuration not stated) | 5.4 µM | –
O=C(Nc1nccs1)C(CC1CCCC1)c1ccc(SC(F)(F)F)cc1 (configuration not stated) | 1.8 µM | –
CCCNC(=O)NC(=O)C(CC1CCCC1)c1ccc(Cl)c(Cl)c1 (configuration not stated) | 1.3 µM | –
CNC(=O)NC(=O)C(CC1CCCC1)c1ccc(Br)cc1 (configuration not stated) | 3.8 µM | –
CCNC(=O)NC(=O)C(CC1CCCC1)c1ccc(Cl)c(Cl)c1 (configuration not stated) | 0.53 µM | –
CNC(=O)NC(=O)C(CC1CCCC1)c1ccccc1 (configuration not stated) | 28.2 µM | –
NC(=O)NC(=O)C(CC1CCCC1)c1ccc(Cl)c(Cl)c1 (configuration not stated) | 4.4 µM | –
COC(=O)Cc1csc(NC(=O)C(CC2CCCC2)c2ccc(Cl)c(Cl)c2)n1 (configuration not stated) | 0.82 µM | –
CNC(=O)NC(=O)C(CC1CCCC1)c1ccc(F)c(F)c1 (configuration not stated) | 8.5 µM | –
Cc1cnc(NC(=O)C(CC2CCCC2)c2ccc(Cl)c(Cl)c2)s1 (configuration not stated) | 0.64 µM | –
CNC(=S)NC(=O)C(CC1CCCC1)c1ccc(Cl)c(Cl)c1 (configuration not stated) | 3.8 µM | –
O=C(Nc1ncc(CO)s1)C(CC1CCCC1)c1ccc(Cl)c(Cl)c1 (configuration not stated) | 0.75 µM | –
O=C(Nc1nccs1)C(Cc1ccccc1)c1ccc(Cl)c(Cl)c1 (configuration not stated) | – | Activity [2]: inactive
C=CCNC(=O)NC(=O)C(CC1CCCC1)c1ccc(Cl)c(Cl)c1 (configuration not stated) | 1.3 µM | –
CNC(=O)NC(=O)C(CC(C)C)c1ccc(Cl)c(Cl)c1 (configuration not stated) | 6 µM | –
